Results: ChEMBL document CHEMBL1154962, “Novel 6-N-arylcarboxamidopyrazolo[4,3-d]pyrimidin-7-one derivatives as potential anti-cancer agents” (2010)

Columns and labels:
[1] = test system: HT-29; experiment: Cytotoxicity against human HT-29 cells at 100 uM after 2 days by sulforhodamine B assay; assay type: functional; details: HT-29, 48 h
Method in brief: (§1)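 Five human cancer lines (HT-29, DU-145, A-549, SK-MEL-2, SK-OV-3) seeded at 3–7 × 10³ cells/well; compounds at 100 µM added in duplicate; 37 °C, 5% CO₂, two days. Fixed with formalin, SRB stained, washed with 1% acetic acid, dye solubilized in 10 mM unbuffered Tris base; OD at 520 nm. Read-out is % inhibition.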

[2] = test system: SK-MEL-2; experiment: Cytotoxicity against human SK-MEL-2 cells at 100 uM after 2 days by sulforhodamine B assay; assay type: functional; details: SK-MEL-2, 48 h; method in brief: as §1
[3] = test system: DU-145; experiment: Cytotoxicity against human DU145 cells at 100 uM after 2 days by sulforhodamine B assay; assay type: functional; details: DU-145, 48 h; method in brief: as §1
[4] = test system: SK-OV-3; experiment: Cytotoxicity against human SKOV3 cells at 100 uM after 2 days by sulforhodamine B assay; assay type: functional; details: SK-OV-3, 48 h; method in brief: as §1
[5] = test system: A549; experiment: Cytotoxicity against human A549 cells at 100 uM after 2 days by sulforhodamine B assay; assay type: functional; details: A549, 48 h; method in brief: as §1
[6] = molecular target: Platelet-derived growth factor receptor alpha (Homo sapiens) (UniProt P16234); experiment: Inhibition of human PDGFRalpha assessed as remaining enzyme activity at 10 uM; values are per cent of control
[7] = test system: HT-29; experiment: Growth inhibition of human HT-29 cells after 2 days by MTT assay; assay type: functional; details: HT-29, 48 h
Method in brief: (§2)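 HT-29 and DU-145 cells seeded at 5 × 10⁴ cells/mL; serial concentrations added in duplicate; 37 °C, 5% CO₂, two days. MTT dye (Cell Titer96) for up to 4 h at 37 °C, then solubilization/stop mix overnight at room temperature; OD at 570 nm. GI₅₀ = concentration giving 50% growth inhibition; mean ± SEM of three or more experiments; doxorubicin as internal standard.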

[8] = molecular target: Glycogen synthase kinase-3 beta (Homo sapiens) (UniProt P49841); experiment: Inhibition of human GSK3-beta assessed as remaining enzyme activity at 10 uM; values are per cent of control
[9] = molecular target: T1, Aurora kinase A (Homo sapiens) (UniProt O14965); experiment: Inhibition of human Aurora A at 10 uM
T1 sequence (whole entry): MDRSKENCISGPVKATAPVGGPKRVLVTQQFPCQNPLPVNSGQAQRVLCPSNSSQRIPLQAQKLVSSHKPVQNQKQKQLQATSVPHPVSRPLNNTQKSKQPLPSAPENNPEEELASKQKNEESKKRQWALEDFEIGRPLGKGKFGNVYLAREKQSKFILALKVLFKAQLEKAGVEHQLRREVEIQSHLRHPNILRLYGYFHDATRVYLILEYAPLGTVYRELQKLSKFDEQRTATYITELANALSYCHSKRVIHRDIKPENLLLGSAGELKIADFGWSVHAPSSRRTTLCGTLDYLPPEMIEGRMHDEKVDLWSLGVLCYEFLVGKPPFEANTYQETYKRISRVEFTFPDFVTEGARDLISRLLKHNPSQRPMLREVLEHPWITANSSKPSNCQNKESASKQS

[10] = molecular target: Epidermal growth factor receptor (Homo sapiens) (UniProt P00533); experiment: Inhibition of human EGFR assessed as remaining enzyme activity at 10 uM; values are per cent of control
[11] = molecular target: T1, Aurora kinase A (Homo sapiens); experiment: Inhibition of human Aurora A assessed as remaining enzyme activity at 10 uM; values are per cent of control
[12] = test system: DU-145; experiment: Growth inhibition of human DU145 cells after 2 days by MTT assay; assay type: functional; details: DU-145, 48 h; method in brief: as §2
[13] = molecular target: Glycogen synthase kinase-3 beta (Homo sapiens) (UniProt P49841); experiment: Inhibition of human GSK3-beta at 10 uM

Chain of Glycogen synthase kinase-3 beta (Homo sapiens) (P49841 whole entry, looked up): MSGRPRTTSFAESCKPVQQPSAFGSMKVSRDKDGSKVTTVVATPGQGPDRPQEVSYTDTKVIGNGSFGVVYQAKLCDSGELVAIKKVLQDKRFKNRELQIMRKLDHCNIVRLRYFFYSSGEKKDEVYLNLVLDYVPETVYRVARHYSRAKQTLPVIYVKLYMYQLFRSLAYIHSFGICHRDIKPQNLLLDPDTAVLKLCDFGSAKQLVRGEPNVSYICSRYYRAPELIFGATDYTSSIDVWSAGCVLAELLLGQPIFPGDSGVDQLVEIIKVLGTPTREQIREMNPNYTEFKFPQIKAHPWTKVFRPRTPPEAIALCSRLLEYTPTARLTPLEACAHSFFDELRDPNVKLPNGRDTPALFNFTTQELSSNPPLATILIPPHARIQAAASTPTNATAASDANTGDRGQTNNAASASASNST
Chain of Epidermal growth factor receptor (Homo sapiens) (P00533 whole entry): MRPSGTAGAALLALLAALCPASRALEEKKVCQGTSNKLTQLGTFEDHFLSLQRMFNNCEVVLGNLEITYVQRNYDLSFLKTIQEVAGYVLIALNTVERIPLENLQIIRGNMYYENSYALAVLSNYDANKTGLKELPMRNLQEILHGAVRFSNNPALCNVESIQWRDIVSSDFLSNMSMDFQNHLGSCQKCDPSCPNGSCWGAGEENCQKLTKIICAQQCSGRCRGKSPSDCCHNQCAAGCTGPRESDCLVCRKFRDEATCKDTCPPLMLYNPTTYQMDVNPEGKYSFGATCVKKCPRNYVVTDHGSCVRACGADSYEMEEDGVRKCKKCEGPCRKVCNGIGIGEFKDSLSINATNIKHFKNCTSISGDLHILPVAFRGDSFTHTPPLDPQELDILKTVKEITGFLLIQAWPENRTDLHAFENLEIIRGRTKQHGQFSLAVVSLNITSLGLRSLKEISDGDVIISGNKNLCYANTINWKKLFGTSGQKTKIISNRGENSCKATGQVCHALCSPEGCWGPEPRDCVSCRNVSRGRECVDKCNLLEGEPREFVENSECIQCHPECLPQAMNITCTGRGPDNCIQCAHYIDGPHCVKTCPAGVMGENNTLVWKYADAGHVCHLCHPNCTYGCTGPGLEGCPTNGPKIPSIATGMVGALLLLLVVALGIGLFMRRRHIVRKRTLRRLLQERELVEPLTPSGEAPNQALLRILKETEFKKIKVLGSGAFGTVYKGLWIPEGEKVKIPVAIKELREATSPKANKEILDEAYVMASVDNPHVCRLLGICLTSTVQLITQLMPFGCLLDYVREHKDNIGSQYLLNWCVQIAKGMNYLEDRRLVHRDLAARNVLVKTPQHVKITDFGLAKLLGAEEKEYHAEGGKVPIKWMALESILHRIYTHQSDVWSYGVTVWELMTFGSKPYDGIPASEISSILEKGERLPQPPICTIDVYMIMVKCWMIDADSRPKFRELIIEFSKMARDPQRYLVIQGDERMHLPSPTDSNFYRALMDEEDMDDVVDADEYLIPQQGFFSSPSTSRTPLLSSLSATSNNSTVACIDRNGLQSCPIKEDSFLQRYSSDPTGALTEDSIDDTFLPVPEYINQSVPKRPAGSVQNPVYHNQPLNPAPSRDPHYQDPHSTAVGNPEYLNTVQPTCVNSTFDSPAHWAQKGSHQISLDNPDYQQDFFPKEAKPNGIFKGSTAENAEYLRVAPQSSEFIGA
Chain of Platelet-derived growth factor receptor alpha (Homo sapiens) (P16234 whole entry): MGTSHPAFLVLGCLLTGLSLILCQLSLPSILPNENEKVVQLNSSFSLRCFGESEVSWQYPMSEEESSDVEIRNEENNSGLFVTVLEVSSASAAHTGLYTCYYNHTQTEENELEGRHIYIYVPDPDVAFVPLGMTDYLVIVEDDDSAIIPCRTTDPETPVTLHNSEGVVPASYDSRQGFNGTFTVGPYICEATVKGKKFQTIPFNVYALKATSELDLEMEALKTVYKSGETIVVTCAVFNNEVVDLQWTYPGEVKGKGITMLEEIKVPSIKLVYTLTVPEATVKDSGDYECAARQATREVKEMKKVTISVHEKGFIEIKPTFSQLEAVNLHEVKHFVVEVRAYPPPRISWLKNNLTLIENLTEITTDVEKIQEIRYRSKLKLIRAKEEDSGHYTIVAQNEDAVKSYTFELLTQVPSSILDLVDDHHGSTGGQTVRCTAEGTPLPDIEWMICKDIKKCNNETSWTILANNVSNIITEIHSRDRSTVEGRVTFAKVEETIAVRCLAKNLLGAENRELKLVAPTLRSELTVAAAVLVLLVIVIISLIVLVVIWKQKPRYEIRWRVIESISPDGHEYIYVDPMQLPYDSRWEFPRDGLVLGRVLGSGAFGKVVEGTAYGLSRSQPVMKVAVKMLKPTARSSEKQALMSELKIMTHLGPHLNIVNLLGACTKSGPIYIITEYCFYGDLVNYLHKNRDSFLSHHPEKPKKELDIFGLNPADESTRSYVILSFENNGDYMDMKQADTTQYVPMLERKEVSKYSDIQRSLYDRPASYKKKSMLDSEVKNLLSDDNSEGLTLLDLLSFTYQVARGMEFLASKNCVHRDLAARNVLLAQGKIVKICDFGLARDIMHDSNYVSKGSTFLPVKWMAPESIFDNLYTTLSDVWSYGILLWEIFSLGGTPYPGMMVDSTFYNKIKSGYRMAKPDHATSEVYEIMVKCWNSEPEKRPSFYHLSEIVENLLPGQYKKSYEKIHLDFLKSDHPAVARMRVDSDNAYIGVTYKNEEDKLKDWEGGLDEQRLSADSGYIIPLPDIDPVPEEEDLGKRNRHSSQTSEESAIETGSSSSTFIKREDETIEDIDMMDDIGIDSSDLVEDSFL

residual activity [6]	GI50 [7]	residual activity [8]	inhibition [9]	residual activity [10]	residual activity [11]	GI50 [12]	inhibition [13]	SMILES	inhibition at 100 µM [1]	inhibition at 100 µM [2]	inhibition at 100 µM [3]	inhibition at 100 µM [4]	inhibition at 100 µM [5]
								O=C(Nn1c(-c2cccc([N+](=O)[O-])c2)nc2c(CCc3ccccc3)n[nH]c2c1=O)c1cccnc1	20.1%	28.5%	22.5%	30.1%	19%
								COc1cccc(-c2nc3c(-c4ccc(C5CCNCC5)cc4)n[nH]c3c(=O)n2NC(=O)c2ccncc2)c1	28.1%	23.4%	37%	18.2%	32.4%
								CCCc1n[nH]c2c(=O)n(NC(=O)c3ccncc3)c(-c3cccc([N+](=O)[O-])c3)nc12	-0.83%	14.2%	15.1%	15.1%	9.95%
77%	6.39 µM	11%	74%	113%	26%	15.1 µM	89%	O=C(Cc1ccccc1)Nn1c(CC2CCCCC2)nc2c(-c3ccc(Cl)cc3)n[nH]c2c1=O	85.5%		79.8%		
								O=C(Nn1c(-c2cccc([N+](=O)[O-])c2)nc2c(-c3ccc(F)cc3)n[nH]c2c1=O)c1ccccc1	92%	88.5%	90.8%	77.7%	80.7%
	0.85 µM					0.35 µM		COc1cccc2c1C(=O)c1c(O)c3c(c(O)c1C2=O)C[C@@](O)(C(=O)CO)C[C@@H]3O[C@H]1C[C@H](N)[C@H](O)[C@H](C)O1 [DOXORUBICIN]	60.9%		62.8%		
99%	2.26 µM	8%	91%	76%	9%	22.1 µM	92%	CCCCCc1nc2c(-c3ccc(Cl)cc3)n[nH]c2c(=O)n1NC(=O)c1ccccc1	90.1%		88.7%		
								O=C(Nn1c(-c2cccc([N+](=O)[O-])c2)nc2c(-c3cccc(Cl)c3)n[nH]c2c1=O)c1ccccc1	89.8%	78.2%	93.8%		
								O=C(Nn1c(-c2cccc([N+](=O)[O-])c2)nc2c(CCc3ccccc3)n[nH]c2c1=O)c1ccccc1	89.7%	92%	92.5%		73.9%
								CCCc1n[nH]c2c(=O)n(NC(=O)c3ccccc3)c(-c3cccc(OC)c3)nc12	6.27%	16.7%	23.6%	9.96%	20.7%
								O=C(Nn1c(-c2cccc([N+](=O)[O-])c2)nc2c(-c3ccco3)n[nH]c2c1=O)c1ccccc1	21.2%	23%	16.1%	17.9%	18.7%
	22.1 µM					44.9 µM		COc1cccc(Cc2nc3c(-c4ccc(Cl)cc4)n[nH]c3c(=O)n2NC(=O)c2ccccc2)c1	89.3%		93.2%		
								O=C(Nn1c(-c2cccc([N+](=O)[O-])c2)nc2c(-c3cccs3)n[nH]c2c1=O)c1cccnc1	3.9%	3.26%	32.8%		10.2%
								O=C(Nn1c(-c2cccc([N+](=O)[O-])c2)nc2c(-c3ccc(Cl)cc3)n[nH]c2c1=O)c1cccnc1	15.1%	16.3%	31%	30.2%	19.7%
								COc1cccc(-c2nc3c(-c4ccco4)n[nH]c3c(=O)n2NC(=O)c2ccccc2)c1	49.8%	43.2%	50.5%	35.2%	53.8%
								CCCc1n[nH]c2c(=O)n(NC(=O)c3ccncc3)c(-c3cccc(OC)c3)nc12	0.07%	11.4%	4.04%	4.04%	11.2%

residual activity [6]	GI50 [7]	residual activity [8]	inhibition [9]	residual activity [10]	residual activity [11]	GI50 [12]	inhibition [13]	SMILES	inhibition at 100 µM [1]	inhibition at 100 µM [2]	inhibition at 100 µM [3]	inhibition at 100 µM [4]	inhibition at 100 µM [5]
								O=C(Nn1c(-c2cccc([N+](=O)[O-])c2)nc2c(-c3ccc(F)cc3)n[nH]c2c1=O)c1cccnc1	24.7%	24.5%	24.9%	19.3%	28.8%
	23.4 µM					86.7 µM		O=C(Nn1c(CCc2ccccc2)nc2c(-c3ccc(Cl)cc3)n[nH]c2c1=O)c1ccccc1	86.5%		85.6%		
								COc1cccc(-c2nc3c(-c4ccco4)n[nH]c3c(=O)n2NC(=O)c2cccnc2)c1	12.8%	34.1%	30.1%	25%	14.9%
	18.4 µM					17.1 µM		O=C(Nn1c(-c2cccc([N+](=O)[O-])c2)nc2c(-c3ccc(Cl)cc3)n[nH]c2c1=O)c1ccccc1	87.8%	89%	94.2%	86.8%	88.6%
	20.6 µM					20.1 µM		O=C(Nn1c(-c2ccccc2)nc2c(-c3ccc(Cl)cc3)n[nH]c2c1=O)c1ccccc1	92%		90.2%		
	1.06 µM					> 100 µM		CC(C)(C)c1ccc(C(=O)Nn2c(CC3CCCCC3)nc3c(-c4ccc(Cl)cc4)n[nH]c3c2=O)cc1	72.3%		65.2%		
	15.2 µM					16 µM		CCCc1nc2c(-c3ccc(Cl)cc3)n[nH]c2c(=O)n1NC(=O)Cc1ccccc1	91.4%		89.7%		
								COc1cccc(-c2nc3c(-c4cccc(Cl)c4)n[nH]c3c(=O)n2NC(=O)c2ccccc2)c1	91%	81.9%	93.5%		
								COc1cccc(-c2nc3c(-c4ccc(Cl)cc4)n[nH]c3c(=O)n2NC(=O)c2ccncc2)c1	46%	39.6%	54.4%	42.5%	46%
	1.8 µM					10.2 µM		O=C(Nn1c(CCC2CCCC2)nc2c(-c3ccc(Cl)cc3)n[nH]c2c1=O)c1ccccc1	87.3%		89.6%		
	20.6 µM					21.5 µM		CC(C)(C)c1ccc(C(=O)Nn2c(CCC3CCCC3)nc3c(-c4ccc(Cl)cc4)n[nH]c3c2=O)cc1	76.8%		64.2%		
								CCCc1n[nH]c2c(=O)n(NC(=O)c3ccccc3)c(-c3cccc([N+](=O)[O-])c3)nc12	18.7%	22.9%	27.8%	28.8%	33.2%
								CC(C)Cc1n[nH]c2c(=O)n(NC(=O)c3ccncc3)c(-c3cccc([N+](=O)[O-])c3)nc12		38.7%	55.3%	35.8%	
	9.26 µM					29.2 µM		CCCc1nc2c(-c3ccc(Cl)cc3)n[nH]c2c(=O)n1NC(=O)c1ccccc1	91.1%		89.4%		
	20.4 µM					17.9 µM		COc1cccc(-c2nc3c(-c4ccc(Cl)cc4)n[nH]c3c(=O)n2NC(=O)c2ccccc2)c1	87.3%	84.9%	94.1%	81.7%	81.8%
								O=C(Nn1c(-c2cccc([N+](=O)[O-])c2)nc2c(-c3ccco3)n[nH]c2c1=O)c1cccnc1	11.7%	19.2%	1.66%	-0.61%	1.51%
